NR2E3 ag-1 – inhibitors of NR2E3-RetCOR corepressor binding, primary screen, NR2E3 agonist project, biochemical, TR-FRET, GST-NR2E3, biotin-RetCOR; Photoreceptor-specific nuclear receptor (Homo sapiens), Q9Y5X4; 1536-well; inhibition of corepressor binding, % at 4.78 µM; actives 0.12% (n = 320,000); AID 2300, 2010;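 active means percent inhibition above the cutoff of mean plus 3 SD of all tested compounds, set per screening campaign, cut at about 20% in these data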;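 further: 0% = DMSO wells and 100% = biotin wells as full block of FRET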
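System: GST-NR2E3 and biotin-RetCOR proteins; probe or stimulus: 7 nM biotin-RetCOR; doses: compound at 4.8 µM, single dose; schedule: Compound–protein incubation for 5 h at 4 °C; detection: time-resolved FRET; read-out: percent inhibition; controls: biotin wells as high control, 0.6% DMSO wells as low control; format: 1536-well plates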
NR2E3 ag-2 – NR2E3 agonists in two-hybrid cells, primary screen, cell-based, luminescence, CHO-S, Gal4-NCOR/VP16-NR2E3 | actives 0.35% (n = 360,000) | luciferase | Photoreceptor-specific nuclear receptor (Homo sapiens), Q9Y5X4 | inhibition of corepressor binding, % at 3.98 µM;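 active means inhibition above the mean of all tested compounds plus 3 SD, cut at about 70% in these data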;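 further: 0% = DMSO with NR2E3 transfected cells and 100% = cells lacking NR2E3 construct; higher means lower luciferase signal from less NR2E3 corepressor binding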
PG9 binder – binders of HIV-1 gp120 antibody PG9, primary screen, biochemical, TR-FRET; TR-FRET gp120-PG9 antibody binding; inhibition, % at 6.7 µM; actives 0.43% (n = 360,000); AID 624416, 2012; in the data active means inhibition above about 8.5%
Rev-erbA mod – modulators of Rev-erb alpha DNA binding, primary screen, biochemical, FITC-DNA, fluorescence polarization, uHTS | Nuclear receptor subfamily 1 group D member 1 (Homo sapiens), P20393 | Rev-erbα–FITC-DNA binding, 90 min | activity, % at 10 µM | actives 0.79% (n = 370,000) | AID 1259318, 2017;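 active means activity above about 14%, limit read from the data; passing the limit was not always enough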;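 further: 0% = DMSO wells with 35 nM protein and 100% = DMSO wells with 750 nM protein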
Target sequence (P20393 whole entry, looked up): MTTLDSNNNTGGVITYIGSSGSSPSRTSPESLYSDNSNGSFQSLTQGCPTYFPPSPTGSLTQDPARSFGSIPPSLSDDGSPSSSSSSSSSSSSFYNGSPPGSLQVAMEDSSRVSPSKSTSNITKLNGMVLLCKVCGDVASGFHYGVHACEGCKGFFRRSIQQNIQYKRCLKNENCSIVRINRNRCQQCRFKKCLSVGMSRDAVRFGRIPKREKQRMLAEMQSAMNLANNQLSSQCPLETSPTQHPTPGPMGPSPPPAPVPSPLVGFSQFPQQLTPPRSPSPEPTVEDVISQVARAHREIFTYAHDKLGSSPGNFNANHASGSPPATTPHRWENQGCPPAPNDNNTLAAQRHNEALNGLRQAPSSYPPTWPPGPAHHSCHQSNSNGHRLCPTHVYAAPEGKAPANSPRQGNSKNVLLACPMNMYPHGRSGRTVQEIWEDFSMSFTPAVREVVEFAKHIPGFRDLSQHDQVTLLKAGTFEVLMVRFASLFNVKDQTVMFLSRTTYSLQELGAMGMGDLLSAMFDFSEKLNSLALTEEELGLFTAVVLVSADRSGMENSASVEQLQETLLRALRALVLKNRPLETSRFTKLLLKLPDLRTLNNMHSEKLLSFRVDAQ
NR2E3 ag confirm – NR2E3 agonist confirmation in cells, cell-based, luminescence, CHO-S two-hybrid. AID 624378, 2012. CHO-S mammalian two-hybrid NR2E3-NCOR, luciferase luminescence. actives 51% (n = 2,300). shares compounds with NR2E3 ag-2. inhibition, % at 3.98 µM;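 active means average inhibition above a cutoff equal to the mean inhibition of all tested compounds plus one SD, cut at about 70% in these data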;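 further: 0% = DMSO in NR2E3 cells and 100% = DMSO in cells lacking NR2E3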
VP16 counter – GAL4-VP16 reporter modulators, confirmation, counter-screen for NR2E3 agonist project, cell-based, luminescence, CHO-S, high throughput | shares compounds with NR2E3 ag-2 | CHO-S GAL4-VP16 luciferase reporter | inhibition, % at 3.98 µM | actives 29% (n = 2,300);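 active means mean inhibition above a cutoff equal to the average over all tested compounds plus one standard deviation, cut at about 70% in these data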;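 further: luciferase from a UAS reporter driven by GAL4-VP16 transactivation; 0% = DMSO with VP16-transfected cells and 100% = DMSO with cells lacking VP16; higher means less reporter light so more repression of VP16 activity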
Numbers without * were called inactive; · = no result shown. Compounds with a hit are over-represented: about 1.4% of the library has one in this group of screens.

SMILES | NR2E3 ag-1 | NR2E3 ag-2 | PG9 binder | Rev-erbA mod | NR2E3 ag confirm | VP16 counter
COc1ccc(Sc2nc(-c3ccccn3)ncc2OC)cc1 | 0 | 92* | -1 | -6 | 42 | 9
CC(=O)Nc1nonc1-c1nc2ccccc2n1CCC#N | 3 | 0 | -3 | 4 | · | ·
CCOC(=O)c1c(NC(=O)/C=C/C(=O)O)sc(C)c1-c1ccc(C(C)(C)C)cc1 | 0 | 53 | 1 | -1 | 51 | 8
Cc1ccc(NC(=O)CN(C)C(=O)c2cc3c(s2)CCCCC3)cc1 | 6 | -10 | 3 | -4 | · | ·
Cc1ccc(S(=O)(=O)N2[C@@H](c3ccc(F)cc3)C(C(=O)O)=CC[C@H]2c2ccc(Cl)cc2)cc1 | 5 | -21 | 0 | -5 | · | ·
CC(=O)N(/N=C1\Sc2ccccc2C1=O)c1ccc(C)cc1C | -1 | 67 | -2 | -6 | 62 | 22
COc1cccc(CN(C)C(=O)c2cc(COc3c(F)cccc3F)on2)c1 | -8 | -6 | 0 | -1 | · | ·
CCCCNC(=O)C[C@H]1C[C@@]2(C(=O)OC)C(=C[C@H](C3CCCC3)O[C@@H]2C)N(Cc2ccc(Cl)cc2Cl)C1=O | · | · | · | -3 | · | ·
Cc1ccc(/C=C/C(=O)c2c(C)cc(C)[nH]c2=O)cc1 | 4 | 49 | · | -6 | 45 | 29
CN1C(=O)c2cc(NS(=O)(=O)c3cccc(F)c3)ccc2OC[C@@H]2O[C@H](CC(=O)O)CC[C@H]21 | · | · | · | -1 | · | ·
COc1ccc(Nc2cc(C)nc(NCc3ccccc3)n2)cc1 | 3 | 68 | -3 | 3 | 86* | 66
Cn1cc(C2(C)CCOc3ccccc32)c2ccccc21 (stereo unspecified) | · | · | · | 8 | · | ·
O=C(COCc1ccccc1)NC1CCCCN(Cc2cccc(Cl)c2)C1=O (stereo unspecified) | · | · | · | 5 | · | ·
OC[C@@H]1CN(Cc2ccc(F)cc2)C[C@H](n2cnc3c(Nc4ccccc4)ncnc32)O1 | · | -50 | -1 | -1 | · | ·
CCOC(=O)N1CCN(c2ncnc3c2[nH]c2ccc(F)cc23)CC1 | 1 | 80* | 2 | -7 | 95* | 73*
CC(C)Cc1ccc(C(C)C(=O)Nc2cccnc2)cc1 (stereo unspecified) | 0 | 50 | 0 | -6 | 89* | 76*
COc1ccc2c(C)cc(SCC(=O)N3CCOCC3)nc2c1 | 2 | -5 | 1 | 5 | · | ·
CN(CCc1ccccc1)C(=O)c1cc2ccccn2n1 | · | · | · | -4 | · | ·
CCCCOCCCNC(=O)C[C@H]1C[C@@]2(C(=O)OC)C(=C[C@H](C(C)C)O[C@@H]2C2CC2)N(Cc2ccc(Cl)cc2Cl)C1=O | · | · | · | -3 | · | ·
S=c1[nH]nc(-c2ccccc2)o1 | 2 | 1 | 7 | -2 | · | ·
Cc1ccc(S(=O)(=O)n2ccc3c(OCCOCCNCc4ccc(F)cc4)cccc32)cc1 | -2 | 63 | -1 | 0 | 34 | 40
O=C(CCCCCn1c(=S)[nH]c2cc3c(cc2c1=O)OCO3)N1CCN(Cc2ccccc2)CC1 | 2 | 0 | 4 | 17 | · | ·
Cc1ccc(OCC(=O)Nc2ccc3c(c2)OCCO3)cc1C | 0 | 50 | 0 | 3 | 24 | 13
CC(COc1ccc(S(C)(=O)=O)cc1)CN1CCC(C(O)(c2ccccc2)c2ccccc2)CC1 (stereo unspecified) | · | · | · | 1 | · | ·
COc1cc(OC)c2c(O)c3c(=O)cc(C)oc3c(-c3c(OC)cc4cc5c(c(O)c4c3O)C(=O)CC(C)(O)O5)c2c1 (stereo unspecified) | · | · | · | 9 | · | ·
SMILES | NR2E3 ag-1 | NR2E3 ag-2 | PG9 binder | Rev-erbA mod | NR2E3 ag confirm | VP16 counter
COc1ccc(-n2c(SCC(=O)Nc3ccc(S(=O)(=O)Nc4nccs4)cc3)nnc2-c2cccs2)cc1 | · | · | · | -6 | · | ·
CCCCSc1nc2c([nH]1)c(=S)n(C)c(=O)n2C | · | 64 | -2 | 5 | 31 | -21
CC1CCC2C(=O)N(c3ccc(Cc4ccncc4)cc3)C(=O)C2C1 (stereo unspecified) | -2 | 49 | 1 | -5 | 77* | 64
CCC(=O)N1CCc2cc(S(=O)(=O)Nc3ccc4c(c3)OCCO4)ccc21 | -1 | 53 | -3 | 1 | 89* | 78*
NS(=O)(=O)c1ccc(CCNc2nn3c(-c4cccc(OC(F)(F)F)c4)cnc3s2)cc1 | · | 94* | 2 | 14 | 90* | 53
Cc1ccc(Cc2c(-c3ccc(Br)cc3)nc3ccc(Cl)cn23)cc1 | · | -38 | 1 | -2 | · | ·
Cc1ccc(C)c(NS(=O)(=O)c2ccc(-c3cnc(C4CC4)o3)cc2)c1 | 4 | 80* | 0 | 4 | 59 | 40
COc1ccc(N(C)C(=O)Nc2ccc3nsnc3c2)cc1 | · | 4 | -2 | 2 | · | ·
CC(=O)N1CCN(c2ccc(Oc3ccc([N+](=O)[O-])c(C(F)(F)F)c3)cc2)CC1 | 2 | 100* | · | · | 96* | 81*
O=C1Cc2cc(S(=O)(=O)N3CCN(c4ccc(C(=O)O)cc4)CC3)ccc2N1 | · | -20 | 1 | -5 | · | ·
COc1ccc(C(=O)N=c2sc3c(C)ccc(OC)c3n2C)cc1OC | -1 | -44 | 0 | 14 | · | ·
O=C(CCCN1C(=O)C(=Cc2ccc3c(c2)OCO3)SC1=S)Nc1ccc(C(=O)O)c(O)c1 | · | 50 | -4 | -4 | 8 | 66
Cc1ccc(NC(=O)c2c(C(F)(F)F)nn(C)c2SCc2cccc(C(F)(F)F)c2)cc1C | 2 | 49 | 0 | 4 | 55 | 44
COC(=O)c1cn(NC(=O)c2cc([N+](=O)[O-])ccc2F)c(=O)c2ccccc12 | -1 | 91* | -2 | -5 | 82* | 66
CN(C)S(=O)(=O)N1CCC(Oc2cccc(C(=O)NC3CCCCCC3)c2)CC1 | -3 | 91* | -2 | 0 | 60 | 54
CC(=O)N1CCc2cc(S(=O)(=O)NCc3ccc(C)cc3)ccc21 | 1 | 53 | -1 | 3 | 52 | 62
CCC[C@H]1[C@@H](NC(=O)C(c2ccccc2)c2ccccc2)CC[C@@]23CCCN2C(=O)CCC[C@@H]13 | · | · | · | -4 | · | ·
COCCCNC(=O)C[C@H]1C[C@@]2(C(=O)OC)C(=C[C@H](C(C)C)O[C@@H]2C2CC2)N(Cc2ccc3c(c2)OCO3)C1=O | · | · | · | -1 | · | ·
CSCCCNC(=O)Cn1nc(Cc2ccncc2)c2ccccc2c1=O | · | · | · | 3 | · | ·
CCCCNC(=O)C1(C(=O)C2CC2)CC(c2ccccc2C(F)(F)F)=NO1 (stereo unspecified) | · | · | · | -4 | · | ·
O=S(=O)(NC1CCCC1)c1ccc(S(=O)(=O)N2CCc3ccccc32)cc1 | 1 | 55 | 0 | -1 | 79* | 54
COc1cccc(CN(C)C(=O)c2cc(COc3ccc4ncccc4c3)on2)c1 | 1 | 79* | 0 | -3 | 97* | 88*
COc1ccc(N2CCN(c3ncnc4c3[nH]c3ccccc34)CC2)cc1 | -1 | 77* | -3 | 2 | 95* | 81*

Screens: PubChem BioAssay, several laboratories
